Compound activity (PubChem)
Shown are actives, neighbours in structure and some others; about 2.9% of the full set was active somewhere.
TRPC6 act: activators of mouse TRPC6 channel; Q61143; HEK293-TRPC6 membrane potential dye fluorescence; hits give high values; B-score at 10 µM; 310,000 compounds, 0.13% hits; AID 2550;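 active = B-score of the integrated fluorescence ratio above library mean plus 3 SD, and starting fluorescence ratio within library mean plus 5 SD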;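 also: higher score means more depolarization so channel activation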
Target sequence (Q61143 whole entry, looked up): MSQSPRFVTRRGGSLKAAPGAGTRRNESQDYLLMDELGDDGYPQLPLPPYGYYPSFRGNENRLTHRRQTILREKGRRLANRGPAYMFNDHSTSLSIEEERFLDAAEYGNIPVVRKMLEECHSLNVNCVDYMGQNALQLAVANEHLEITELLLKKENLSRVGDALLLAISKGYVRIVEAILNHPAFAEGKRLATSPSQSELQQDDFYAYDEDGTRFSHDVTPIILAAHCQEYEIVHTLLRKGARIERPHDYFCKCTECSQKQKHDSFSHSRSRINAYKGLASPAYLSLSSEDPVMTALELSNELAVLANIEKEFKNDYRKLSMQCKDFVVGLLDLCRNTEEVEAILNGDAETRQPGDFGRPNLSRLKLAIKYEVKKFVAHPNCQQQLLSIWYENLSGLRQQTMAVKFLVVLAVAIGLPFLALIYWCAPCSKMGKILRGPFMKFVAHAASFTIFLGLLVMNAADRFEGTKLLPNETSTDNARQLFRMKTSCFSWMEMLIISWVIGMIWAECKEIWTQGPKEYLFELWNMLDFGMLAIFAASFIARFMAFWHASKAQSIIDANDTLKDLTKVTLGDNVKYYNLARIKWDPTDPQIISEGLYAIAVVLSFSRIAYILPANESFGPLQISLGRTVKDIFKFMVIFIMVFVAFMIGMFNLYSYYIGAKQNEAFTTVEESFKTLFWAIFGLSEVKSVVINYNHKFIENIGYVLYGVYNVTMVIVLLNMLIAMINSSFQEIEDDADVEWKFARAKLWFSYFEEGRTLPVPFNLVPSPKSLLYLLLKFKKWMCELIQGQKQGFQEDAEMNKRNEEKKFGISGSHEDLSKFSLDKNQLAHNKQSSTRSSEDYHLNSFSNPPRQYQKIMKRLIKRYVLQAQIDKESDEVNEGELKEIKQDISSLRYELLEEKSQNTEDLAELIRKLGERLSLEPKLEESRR
Kir21 inh: inhibitors of mouse Kir2.1 inward-rectifier potassium channel; HEK293-Kir2.1, FluxOR thallium flux fluorescence; hits give low values; 310,000 compounds, 0.85% hits; P35561; B-score at 10 µM; AID 1672;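 active = fluorescence ratio B-score at or below minus 3 SD of library scores, with starting-brightness B-score within 2 SD, cut at about -4.2 in these data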;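 also: channel flux triggered by added potassium and thallium sulfate stimulus; B-score of peak minus minimum fluorescence over baseline after thallium stimulus; more negative B-score means stronger Kir2.1 block with less thallium influx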
TRPC6 inh: inhibitors of mouse TRPC6 channel | HEK293-TRPC6, membrane potential dye, ACh-evoked depolarization; hits give low values | B-score at 10 µM | 310,000 compounds, 1.1% hits | AID 2553;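 active = B-score under library mean minus 3 SD, initial fluorescence not abnormally high, positive integrated signal ratio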;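 also: B-score derived from integrated fluorescence ratio over the kinetic read; more negative B-score means stronger inhibition of depolarization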
TRPC4 PAM: allosterically enhances the mouse TRPC4 cation channel; Q9QUQ5; HEK293 TRPC4beta/mu-opioid, DAMGO EC20, Fluo-4 Ca2+ flux; hits give high values; B-score at 10 µM; 310,000 compounds, 0.42% hits; AID 2227;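 active = B-score of calcium response area above 5 SD of library B-scores, with initial fluorescence ratio within 5 SD of library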
TRPC4 agonist: opens the mouse TRPC4 cation channel; 310,000 compounds, 0.49% hits; B-score at 10 µM; Q9QUQ5; HEK293 TRPC4beta/mu-opioid, Fluo4 calcium fluorescence; hits give high values;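 active = B-score above 5 SD of library B-scores, and initial fluorescence ratio not above library mean plus 5 SD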;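 also: positive B-score marks a calcium rise read as TRPC4 activation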
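Material: TRPC4beta and mu-opioid receptor HEK293 stable cells | Incubation: 45 min room-temperature Fluo4 loading, 110 s read | Detection: Kinetic Fluo4 calcium fluorescence | Measure: Integrated baseline-normalised fluorescence ratio, converted to per-well B score | Benchmarks: Low control buffer alone, high control maximal DAMGO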
TRPC4 block: blocks the mouse TRPC4 cation channel. Q9QUQ5. HEK293 TRPC4beta/mu-opioid, DAMGO-evoked Fluo4 calcium flux; hits give low values. B-score at 10 µM. 300,000 compounds, 0.39% hits;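 active = B-score over 3 SD under the library average, no early fluorescence shift, positive overall ratio signal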
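Assay system – HEK293 line stably carrying TRPC4beta and mu-opioid receptor · Doses – single dose · Detection – Fluo4 calcium-dye fluorescence, kinetic read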
Large screens that a line does not name were inactive.

CN(C(=O)C1CCC(=O)N(CCc2ccc(Cl)cc2)C1)C1CCOCC1 (stereo not given)	none
O=C(NCC(c1ccco1)N1CCN(c2ccccc2F)CC1)c1ccc2c(c1)OCO2 (stereo not given)	none
Cn1c(=O)cc(OCCCC(=O)NCCCN2CCN(Cc3ccccc3)CC2)c2ccccc21	TRPC4 PAM 25
Cc1noc(C)c1S(=O)(=O)N1CCC(C(=O)NCCCN2CC(C)CC(C)C2)CC1 (stereo not given)	TRPC4 agonist 111
C=C1C(=O)C=C2CN(C(=O)c3ccccc3)[C@@](Cc3ccc(F)cc3)(C(=O)OC)[C@@H]12	Kir21 inh -4.5
Cc1cc(Br)ccc1OCCNCc1ccccc1	Kir21 inh -10
Cc1cccc(NC(=O)CN2C(=O)CCS(=O)(=O)c3ccccc32)c1C	none
NS(=O)(=O)c1ccc(CCNCc2cc(Br)ccc2OCc2ccccc2)cc1	Kir21 inh -8.2
CN(C)CCCC1Sc2ccccc2Sc2ccccc21 (stereo not given)	Kir21 inh -4.8
N#Cc1c(NC(=O)c2cnn3cccnc23)sc2c1CCCC2	none
COc1ccc(CNCCC(c2ccccc2)C2CCOC(C)(C)C2)cc1 (stereo not given)	TRPC4 agonist 60
CCOC(=O)COc1cc(-n2c(=S)[nH]c3ccccc3c2=O)c(Cl)cc1Cl	TRPC4 PAM 31
O=C(Cc1ccc(Cl)cc1)Nc1ccccc1N1CCN(C(=O)c2ccccc2)CC1	none
CC(=O)c1cc2c(cc1NC(=O)c1cc(C)nn1-c1ccccc1)OCO2	none
CC1CCCC(C)N1CC(O)COCc1ccccc1F (stereo not given)	none
O=C(/C=C/c1ccc2c(c1)OCO2)Nc1cccnc1	none
COc1cc(NC(=O)Nc2c(C)n(C)n(-c3ccccc3)c2=O)cc(OC)c1OC	none
O=C(Nc1ccccc1)N1CCN(Cc2ccc(Cl)cc2)CC1	none
Cc1ccc(Cl)c(OCC(=O)NCC(c2cccs2)N2CCOCC2)c1 (stereo not given)	Kir21 inh -7.8
CCOC(=O)C1(CCOc2ccccc2)CCN(Cc2cccn2-c2ncccn2)CC1	TRPC4 block -9
Cc1ccc2nc(C)cc(Nc3ccc([N+](=O)[O-])cc3)c2c1	none
C=C(C)CC(NCc1ccco1)c1ccc(OC)cc1 (stereo not given)	Kir21 inh -5.4
CCc1nc(NCCc2ccccn2)c2nnn(Cc3ccccc3F)c2n1	TRPC4 agonist 186
c1ccc(CSc2nnc(-c3cccs3)n2Cc2ccco2)cc1	Kir21 inh -7.7
CCN1CCCC1CNC(=O)c1cc2c(OC)c(OC)c(OC)cc2[nH]1 (stereo not given)	none
COc1cc(C(=O)NCC2CCCN2S(=O)(=O)c2cccs2)cc(OC)c1OC (stereo not given)	none
CN1CCN(Cc2cn[nH]c2-c2ccc(F)cc2F)[C@@H](c2ccccc2)C1	TRPC4 block -5
COc1cc(/C=C2\SC(=S)N(NS(=O)(=O)c3ccc(C)cc3)C2=O)cc(OC)c1OC	TRPC4 block -6
COc1ccc(-n2nc(C(=O)NCC(=O)NCCc3ccc(OC)c(OC)c3)c3ccccc3c2=O)cc1Cl	none
CCOC(=O)c1c(CSC(=N)N)n(-c2ccc(C)cc2)c2cc(Br)c(OC(C)=O)cc12	Kir21 inh -15
COc1ccc(NC2CCCN(C(=O)CCc3cccc(Cl)c3)C2)cc1 (stereo not given)	Kir21 inh -4.2
O=C(COc1ccccc1)N1CCc2ccccc21	none
CC1CN(C2=NC(=O)/C(=C/c3ccncc3)S2)CC(C)O1 (stereo not given)	none
O=C(/C=C/c1ccc([N+](=O)[O-])cc1)/C=C/c1ccco1	Kir21 inh -5.8
Cc1cc(NCc2ccccc2)nc2ccccc12	TRPC4 agonist 51, TRPC4 block -7
O=C(Cn1cccc1C(=O)c1ccccc1)NCCCc1ccccc1	none
O=C(Nc1ccccn1)Nc1ccccc1Cl	none
CC(C)Cn1c(N)c(C(=O)COC(=O)c2cnc(Cl)c(Cl)c2)c(=O)n(C)c1=O	none
Cc1c(NC(=O)C2(c3ccccc3)CCOCC2)c(=O)n(-c2ccccc2)n1C	none
Cc1cccc(C)c1N1CCN(c2n[nH]c(N)n2)CC1	none
CCn1ccnc1CNC(=O)c1ccc2oc(CCCc3ccccc3)nc2c1	TRPC4 block -6
CC1(C)CC2CC(C)(CN2C(=O)c2cc(-c3ccc(O)cc3)on2)C1 (stereo not given)	TRPC4 block -6
CN(C)CCOC(=O)c1ccc2c(c1)S(=O)(=O)c1ccccc1C2=O	none
Cc1cccc(S(=O)(=O)Nc2nc3ccccc3nc2NCC2CCCO2)c1 (stereo not given)	none
CC(C)Oc1ccccc1C1CC(=O)Nc2cc3c(cc21)OCCO3 (stereo not given)	TRPC4 PAM 82
CCn1cc(CCC(=O)NCc2ccccc2OC)c2ccccc21	Kir21 inh -6.7
Cc1cc(C(C)(C)C)cc(C)c1Cn1c2[n+](c3ccc(C(F)(F)F)cc31)CCCCC2	Kir21 inh -7.2
COc1ccc(CCNc2nnc(Sc3nnnn3-c3ccccc3)s2)cc1OC	Kir21 inh -4.5
Fc1ccc(-c2cc(C(F)(F)C(F)F)[nH]n2)cc1	TRPC4 agonist 71
COc1ccc(CCNC(=O)CSc2ccsc2[N+](=O)[O-])cc1OC	Kir21 inh -4.5
S=C(NCCC(c1ccccc1)c1ccccc1)Nc1cccc(Cl)c1	none
CC1CCCC(C)N1C(=O)CSCc1ccc(Cl)cc1 (stereo not given)	Kir21 inh -4.9
NC(CCC(=O)O)C12CC3CC(CC(C3)C1)C2 (stereo not given)	none
CCOC(=O)Nc1c(O)ccc2oc(C)c(-c3ccccc3)c12	Kir21 inh -15
CCCN1CCN(CCCNC(=O)c2cc3c(s2)-c2c(C)cccc2OC3)CC1	none
c1ccc(Cn2nnnc2C(c2cccnc2)N2CCN(C3CCCCC3)CC2)cc1 (stereo not given)	TRPC4 agonist 103
CCOc1ccccc1N(C)C(=O)c1sc2ncn(CC(=O)N3CCCCC3C)c(=O)c2c1C (stereo not given)	none
COc1ccc(-n2nnnc2SCC(=O)NCCc2ccccc2)cc1OC	none
CC1(c2ccccc2Cl)NC(=O)N(CC(=O)NCc2ccc3c(c2)OCO3)C1=O (stereo not given)	none
Cc1cccc(OCCCCN2CCNCC2)c1	none
COC(=O)C1N[C@@H]([C@@H](NC(=O)COc2ccccc2)C(=O)NCc2ccc(OC)cc2)SC1(C)C (stereo not given in full)	none
COC(=O)c1sccc1NC(=O)c1ccc(OC)cc1	none
